SENP6 inh: blocks the human protease SENP6. hit rate 1.8% among 330,000. inhibition, % at 10 µM. Q9GZR1. Recombinant SENP6 catalytic domain, aminoluciferin luminescence;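 active = inhibition above about 50% at the single tested dose, limit read from the data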;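 note: plate controls were DMSO wells with enzyme for no effect and DMSO wells lacking enzyme for full effect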
SENP8 block-1: SENP8 (human) protease inhibition; inhibition, % at 20 µM; AID 602440; recombinant SENP8, Nedd8 substrate fluorescence; Q96LD8; hit rate 0.64% among 360,000; in the data active = inhibition mostly above about 40%, no sharp cut-off; inactive = mostly below about 27%
Target sequence (Q96LD8 whole entry, looked up): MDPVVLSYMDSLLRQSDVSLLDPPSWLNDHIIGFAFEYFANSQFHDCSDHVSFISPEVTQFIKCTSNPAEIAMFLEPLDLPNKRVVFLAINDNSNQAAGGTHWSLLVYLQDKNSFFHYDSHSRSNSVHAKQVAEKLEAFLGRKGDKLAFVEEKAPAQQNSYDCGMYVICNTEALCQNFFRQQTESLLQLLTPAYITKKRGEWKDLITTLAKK
Apaf-1 inh: human Apaf-1 inhibition | O14727 | reconstituted apoptosome caspase-3 activity, DEVD-Rh110 fluorescence | inhibition, % at 20 µM | hit rate 0.71% among 330,000; active = inhibition of at least 40% at 20 µM;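 note: plate controls were DMSO wells for no effect and DEVD-CHO caspase inhibitor wells for full effect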
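Material: reconstituted apoptosome with Apaf-1, cytochrome c, caspase-9, procaspase-3, dATP / Buffer or medium: pH 7.5 Hepes buffer with CHAPS, BSA, DTT / Also added: cytochrome c with DEVD-Rh110 / Schedule: compound with Apaf-1, dATP, procaspase-3 30 min, then 50 min reaction, room temperature / Technique: rhodamine 110 fluorescence at Ex 480/Em 540 nm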
SENP8 block-2: SENP8 protease inhibition. Q96LD8. purified SENP8, Z-RLRGG-aminoluciferin cleavage, luminescence. inhibition, % at 10 µM. hit rate 1.2% among 330,000. AID 2540; in the data active = inhibition above about 50%
UBC13 polyUb: inhibitors of human UBC13 polyubiquitin chain formation | P61088 | TR-FRET | inhibition, % at 20 µM | hit rate 0.47% among 330,000 | AID 485273; in the data active = inhibition above about 45%, passing the limit was not always enough
Target sequence (P61088 whole entry, looked up): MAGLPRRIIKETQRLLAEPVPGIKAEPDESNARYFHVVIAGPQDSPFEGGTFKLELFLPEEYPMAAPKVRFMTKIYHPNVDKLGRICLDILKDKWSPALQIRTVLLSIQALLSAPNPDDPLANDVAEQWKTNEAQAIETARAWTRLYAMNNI
SENP7 inh: SENP7 protease inhibition | Q9BQF6 | recombinant SENP7, Z-RLRGG-aminoluciferin luminescence, 40 min | inhibition, % at 5 µM | hit rate 1.5% among 330,000 | AID 434973;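 active = inhibition above about 50% at the single test dose, limit read from the data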;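 note: plate controls were DMSO with enzyme for no effect and no enzyme buffer wells for full effect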
Apaf-1 inh conf: confirmation of Apaf-1 inhibitors. AID 504614. shares compounds with Apaf-1 inh. reconstituted apoptosome, caspase-3 DEVD-Rh110 fluorescence. inhibition, % at 20 µM. hit rate 25% among 1,800;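 active = mean inhibition of at least 40% at 20 µM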;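 note: plate controls were DMSO wells for no effect and DEVD-CHO caspase inhibitor control wells for full effect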
Rh110 interf inh: interferes with Rh110 fluorescence, flagging false Apaf-1 inhibitors. Rh110 fluorescence interference, quenched caspase reaction. activation (fluorescence interference), % at 20 µM. AID 504615. 1,800 tested, under 10 active. shares compounds with Apaf-1 inh;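 active = signal rise of 40% or more at 20 µM, treated as a fluorescence artifact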
Fluor interf inh: shows fluorescence interference in the Apaf-1 inhibitor assay format; shares compounds with Apaf-1 inh; fluorescence interference counterscreen, Apaf-1 assay format; IC50, µM; 460 tested, under 10 active; call rule not given here
The depositor's hits bear a star; i = inactive; ? = inconclusive; · = no result given. An excerpt weighted towards active compounds, which were near 3.1% of everything screened.

SMILES	SENP6 inh	SENP8 block-1	Apaf-1 inh	SENP8 block-2	UBC13 polyUb	SENP7 inh	Apaf-1 inh conf	Rh110 interf inh	others
COc1ccc(NC(=O)C2(C)CCN2Cc2ccccc2Cl)cc1OC (stereo not drawn)	·	9	·	·	·	·	·	·
CCOc1ccc2nc3cc(NCc4ccc(OC)cc4)ccc3c(N)c2c1	51*	-298	96*	37	38	41	82*	-4	Fluor interf inh=>100
Cc1cccc(N2CCN(C(=O)c3ccc4nc(-c5ccco5)c(-c5ccco5)nc4c3)CC2C)c1 (stereo not drawn)	13	-254	60*	17	-32	13	22	-1
Cc1c(CCOC(=O)c2ccc(Cl)cc2Cl)sc[n+]1CC(=O)c1ccccc1	-7	18	56*	-14	38	-9	8	10
CCNC(=O)C[C@@H]1CC[C@@H]2NC[C@@H](O)COC[C@H]2O1	·	21	·	·	·	·	·	·
O=C1c2ccccc2-c2onc3ccc(NCc4ccco4)c1c23	64*	100*	69*	24	i	-5	30	-50
Cc1ccc(NC(=O)COC(=O)c2c(C)nn(-c3ccccc3)c2C)cc1	4	2	4	-4	5	5	·	·
CC(=O)Nc1cccc(NC(=S)Nc2cccc3ccccc23)c1	45	-467	97*	24	-9	22	16	1
CN1C(C(=O)NCC2CC2)CC2Cn3c(nc4cc5ccccc5cc43)C21 (stereo not drawn)	-4	-65	41*	7	4	-4	10	-2
Cc1ccc(S(=O)(=O)n2cc(-c3ccccc3)c3ccccc32)cc1	0	2	7	-3	-3	1	·	·
CCCCC[n+]1ccn(C2=C([O-])c3ccccc3C(=O)/C2=N\S(=O)(=O)c2ccc(Cl)cc2)c1	47	71*	70*	19	-60	19	54*	9	Fluor interf inh=>100
CC(=O)Nc1ccc2c(c1)OCCO2	10	22	0	2	3	0	·	·
S=C(Nc1ccc(N2CCOCC2)cc1)Nc1ccc2nc(-c3ccco3)c(-c3ccco3)nc2c1	8	-81	41*	12	32	4	26	9
COc1ccc2sc(-c3ccccc3OC)c(-c3ccc(OCCN(C)C)cc3)c2c1	·	-32	65*	·	·	6	18	13
N#Cc1ccsc1NC(=O)c1ccc(Cl)c([N+](=O)[O-])c1	96*	21	48*	94*	-16	91*	6	-3
O=[N+]([O-])c1c(Nc2ccccc2O)ccc2nonc12	-7	19	-1	-1	-40	0	·	·
CCCS(=O)(=O)NC(=O)C1(C)CCN(C(=O)c2ccc(OC)cc2OC)C1 (stereo not drawn)	·	25	·	·	·	·	·	·
CC(=O)Nc1c(S(=O)(=O)c2ccccc2)c2nc3ccccc3nc2n1Cc1ccccc1	5	i	60*	-1	3	5	10	-7
O=C1NC[C@@H](CCCCN2CCN(CCC3CCCCC3)C(=O)C2=O)N(CC2CCCCC2)C1=O	·	6	·	·	·	·	·	·
O=C(COC(=O)c1ccccc1)NCC1CCCO1 (stereo not drawn)	-16	17	56*	-9	0	-15	5	1
CN(C)C=Nc1ccc2nc3c(cc2c1)[nH]c1ccccc13	9	-286	46*	3	?	9	44*	-2	Fluor interf inh=>100
Cc1ccc(-c2nnc(CSc3nnc(COc4cccc5ccccc45)n3-c3ccccc3)o2)cc1	-7	20	44*	2	6	1	47*	-3	Fluor interf inh=>100
N#CCCN(CCCN1CCOCC1)CN1C(=O)c2ccccc2C1=O	·	10	·	·	·	·	·	·
CCN(CC)c1ccc(NC(=O)c2ccc(Br)o2)cc1	-16	12	11	13	-7	27	·	·
Nc1c(C(=O)NCC2CCCO2)c2nc3ccccc3nc2n1-c1ccccc1 (stereo not drawn)	35	-454	60*	15	-9	6	27	9
O=C(O)c1cccc2c1C(=O)c1ccccc1C2=O	-12	8	3	-4	-6	-1	·	·

Assay outcomes as filed in PubChem BioAssay.
